High-throughput results deposited in PubChem BioAssay by several laboratories.
A selection: hits, their analogues and other compounds. The true share with any hit is near 1.2%.
Hep lipid drop = modulators of hepatic lipid droplet formation; AML12 mouse hepatocytes, oleate lipid droplets, BODIPY imaging; hit rate 0.4% among 240,000; inhibition, % at 6.5 µM;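 active = lipid droplet intensity inhibited by at least 50%, with more than 500 cells counted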
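Assay system: AML12 hepatocytes (mouse) / Also added: 100 µM oleic acid challenge / Times: overnight treatment with compound plus oleate / Detection: high-content imaging of BODIPY-stained droplets and DAPI nuclei / Evaluation: % inhibition of lipid droplet signal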
pCIP destab = p/CIP protein destabilization; Q05BA5; F442A p/CIP-EGFP cells, EGFP fluorescence, 16 h; decrease of EGFP signal, % at 10 µM; hit rate 0.01% among 290,000; AID 1984;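 active = EGFP signal decrease of at least 30% at 10 µM or well 3 SD below plate mean, unless failing retest; inactive = the rest, including hits failing retest or dose response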
Rce1 inhib = blocks yeast Ras-converting enzyme; Q03530; yeast membranes, quenched prenylated peptide cleavage fluorescence; calls only; hit rate 0.27% among 290,000;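 active = fall in fluorescence gain of 50% or more versus controls, with final raw signal at or below 3038400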;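 note: plate controls were neutral control wells for no effect and wells lacking membranes for full effect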
procasp3 activ = activators of human procaspase-3 | P42574 | recombinant procaspase-3 D3A, Ac-DEVD-pNA absorbance 405 nm | activation, % at 8.5 µM | hit rate 0.11% among 330,000 | AID 463141;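 active = activation above the mean of all tested compounds plus 3 SD, cut at about 21% in these data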;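 note: 0% = DMSO alone and 100% = DMSO wells spiked with extra 5 µM PC-3 D3A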
Target sequence (P42574 whole entry D9A/D28A/D175A): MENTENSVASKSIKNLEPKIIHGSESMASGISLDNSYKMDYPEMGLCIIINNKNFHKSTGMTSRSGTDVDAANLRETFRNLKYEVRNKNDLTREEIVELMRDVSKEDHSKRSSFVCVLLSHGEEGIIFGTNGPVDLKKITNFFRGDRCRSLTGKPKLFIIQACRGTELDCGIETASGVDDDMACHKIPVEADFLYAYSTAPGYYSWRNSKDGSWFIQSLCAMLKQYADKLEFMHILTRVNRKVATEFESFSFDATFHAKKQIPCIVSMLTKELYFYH
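Technique: 405 nm absorbance of p-nitroaniline, reads at 0 and 120 min; Test system: Procaspase-3 D3A mutant; Incubation: 1 h enzyme-compound preincubation, then 2 h substrate reaction, 25 °C; Repeats: singlicate, each compound tested once; Benchmarks: low control DMSO wells, high control DMSO plus 5 µM PC-3 D3A.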
procasp7 counter = activates human procaspase-7, counter-screen for procaspase-3 activators. P55210. recombinant procaspase-7, Ac-DEVD-pNA absorbance 405 nm; D23A/D198A/D206A triple mutant, cannot self-cleave; scale: DMSO 0, 5 µM enzyme 100. activation, % at 8.5 µM. hit rate 0.093% among 330,000. AID 463210;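 active = percent activation above the screen-wide mean plus 3 SD, cut at about 25% in these data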
Target sequence (P55210 whole entry D23A/D198A/D206A): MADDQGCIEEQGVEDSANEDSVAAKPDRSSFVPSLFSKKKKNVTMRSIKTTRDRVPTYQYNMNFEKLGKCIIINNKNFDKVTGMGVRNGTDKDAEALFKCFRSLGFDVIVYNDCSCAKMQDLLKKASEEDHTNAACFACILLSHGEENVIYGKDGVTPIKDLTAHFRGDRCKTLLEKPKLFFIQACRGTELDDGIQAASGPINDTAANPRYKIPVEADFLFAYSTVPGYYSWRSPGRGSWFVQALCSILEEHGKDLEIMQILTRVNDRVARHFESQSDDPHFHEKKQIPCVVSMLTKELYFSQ
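signal = Epi-absorbance of released pNA at 405 nm, two timepoints | assay system = Uncleavable procaspase-7 mutant enzyme | reagent = Ac-DEVD-pNA substrate, 400 µM as added | times = 1 h enzyme–compound preincubation and 2 h substrate reaction, both 25 °C | benchmarks = low DMSO alone, high DMSO plus 5 µM PC-7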
FXN GAA850 act = activators of GAA850 frataxin (FXN) promoter | HEK293 lucGAA850 FXN promoter luciferase reporter, 24 h; percent of 10 µM SAHA response | activation, % at 6 µM | hit rate 0.56% among 360,000 | AID 540364;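 active = activation above the average of all compounds screened plus 3 SD, cutoff fixed separately per campaign, cut at about 7.5% in these data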;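 note: 0% = DMSO wells and 100% = 10 µM SAHA wells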
Starred values were filed as active, the others as inactive.

Screening CC(C)c1ccc(NC(=O)Nc2nc(C(N)c3ccccc3Cl)cs2)cc1 (centres undefined) returned FXN GAA850 act 0.
`Clc1cccc(CSc2nnc(-c3c[nH]c4ccccc34)o2)c1` gave Hep lipid drop -13, pCIP destab -6, Rce1 inhib inactive, procasp3 activ -1, procasp7 counter 2 and FXN GAA850 act -2.
For O=[N+]([O-])c1cccnc1SCc1ccccc1 the results were pCIP destab 0, Rce1 inhib inactive, procasp3 activ 6, procasp7 counter 2 and FXN GAA850 act 3.
Screening O=C1CCCN1CC(O)CS(=O)(=O)c1ccccc1 (centres undefined) returned pCIP destab -9, Rce1 inhib active, procasp3 activ -3, procasp7 counter 4 and FXN GAA850 act 3.
`O=c1c(O)c(-c2ccccc2)oc2cc(O)cc(O)c12` gave procasp3 activ -4, procasp7 counter -3 and FXN GAA850 act 1.
Screening CN(C)CCCN(C(=O)c1cc(-c2cccs2)nc2ccccc12)c1nc2ccc(F)cc2s1 returned Hep lipid drop -1, pCIP destab -6, Rce1 inhib active, procasp3 activ -1, procasp7 counter -4 and FXN GAA850 act 2.
O=C1[C@H]2[C@@H](c3ccc(F)cc3)N3C(=O)N(c4cccc(Cl)c4)C(=O)[C@@]3(Cc3ccc(Cl)cc3)[C@H]2C(=O)N1C1CCCCC1 was read as Hep lipid drop -3, pCIP destab -4, Rce1 inhib inactive, procasp3 activ 0, procasp7 counter -2 and FXN GAA850 act 0.
`COc1cccc2[nH]c3c(N4CCN(Cc5ccc6c(c5)OCO6)CC4)ncnc3c12` gave pCIP destab 5, Rce1 inhib active, procasp3 activ -5 and procasp7 counter 9.
Screening CC(=O)Nc1ccc(S(=O)(=O)Nc2cccc(-c3nc4ccccc4o3)c2)cc1 returned Hep lipid drop 27, pCIP destab -7, Rce1 inhib active, procasp3 activ 7, procasp7 counter -3 and FXN GAA850 act 1.
Screening NCCNC(=O)Cc1cccc(NC(=O)Cc2ccc(Nc3ncnc4c3ncn4[C@@H]3O[C@H](CO)[C@@H](O)[C@H]3O)cc2)c1 returned Hep lipid drop -2, pCIP destab 2, Rce1 inhib inactive, procasp3 activ 5, procasp7 counter -2 and FXN GAA850 act 10*.
Cc1cc(C(=O)N/N=C/c2cc(N=Nc3ccccc3)ccc2O)n[nH]1 was read as Hep lipid drop -8, pCIP destab 0, Rce1 inhib inactive, procasp3 activ 18, procasp7 counter 26* and FXN GAA850 act -2.
S=c1[nH]nc(-c2cc(-c3ccccc3)n[nH]2)n1/N=C/c1ccccc1 was read as Hep lipid drop 0, pCIP destab 0, Rce1 inhib inactive, procasp3 activ -3, procasp7 counter -7 and FXN GAA850 act 2.
`OCCN1CCN(Cc2cc(Cl)c3cccnc3c2O)CC1` gave pCIP destab -9, Rce1 inhib inactive, procasp3 activ -4, procasp7 counter -16 and FXN GAA850 act -1.
For Cc1ccc(NC(=O)COC(=O)CCC2CCCC2)cc1S(=O)(=O)N1CCOCC1 the results were procasp3 activ 7, procasp7 counter 3 and FXN GAA850 act 3.
`Cc1ccc(C)c(NC(=S)c2nc3ccccc3s2)c1` gave Hep lipid drop 11, pCIP destab 6, Rce1 inhib inactive, procasp3 activ -10, procasp7 counter -9 and FXN GAA850 act 6.
CC(C)N1CCN(S(=O)(=O)c2ccc3ccccc3c2)CC1 was read as Hep lipid drop -1, pCIP destab 14, Rce1 inhib active, procasp3 activ 2, procasp7 counter -11 and FXN GAA850 act 2.
CCS(=O)(=O)Nc1c(C(=O)O)[nH]c2ccccc12 was read as pCIP destab -8, Rce1 inhib active, procasp3 activ -10, procasp7 counter 1 and FXN GAA850 act 0.
Screening Nc1c(C(=O)NCc2ccccc2)c2nc3ccccc3nc2n1-c1ccc2c(c1)OCO2 returned Hep lipid drop 25, pCIP destab -8, Rce1 inhib inactive, procasp3 activ 8, procasp7 counter 6 and FXN GAA850 act -4.
For CC(C)c1c(C(=O)N/N=C/c2cccs2)nnn1-c1nonc1N the results were Hep lipid drop -4, pCIP destab -1, Rce1 inhib inactive, procasp3 activ 6, procasp7 counter -5 and FXN GAA850 act 1.
For CCCCCCc1cc2cc(S(=O)(=O)c3ccc(Cl)cc3)c(=O)oc2cc1O the results were Hep lipid drop -44, pCIP destab -12, Rce1 inhib inactive, procasp3 activ -2, procasp7 counter -3 and FXN GAA850 act 0.
For COc1ccc(-c2cc(C(=O)NCc3cccc(C(F)(F)F)c3)[nH]n2)c(C)c1 the results were FXN GAA850 act 0.
For CN=c1scc(-c2ccc([N+](=O)[O-])cc2)n1/N=C/c1ccco1 the results were Hep lipid drop -2, pCIP destab -14, Rce1 inhib inactive, procasp3 activ -4, procasp7 counter -2 and FXN GAA850 act -1.
O=C1c2ccccc2C(=O)c2c1ccc(C(=O)N1CCCCC1)c2NCCO was read as pCIP destab -15, Rce1 inhib inactive, procasp3 activ -4, procasp7 counter 6 and FXN GAA850 act 1.
For Cc1cc2cc(C(c3nnnn3C3CCCC3)N(Cc3cccnc3)Cc3ccco3)c(=O)[nH]c2cc1C (centres undefined) the results were Hep lipid drop 34, pCIP destab 2, Rce1 inhib inactive, procasp3 activ 2, procasp7 counter -3 and FXN GAA850 act -2.
`CCCc1c(C(=O)N/N=C/c2cccc3ccccc23)nnn1-c1nonc1N` gave Hep lipid drop 7, pCIP destab -5, Rce1 inhib inactive, procasp3 activ 2, procasp7 counter -4 and FXN GAA850 act -1.
Cc1ccc(NC(=O)C2(C)CCN2Cc2cccc3c2OCO3)cc1O (centres undefined) was read as FXN GAA850 act -5.
For C=CCn1c(SCc2ccc(F)cc2)nc2c1c(=O)[nH]c(=O)n2C the results were pCIP destab 0, Rce1 inhib inactive, procasp3 activ 2, procasp7 counter -10 and FXN GAA850 act 23*.
For CCOC(=O)CC1C(=O)NCCN1C(=O)c1cc2c(=O)n3cccc(C)c3nc2s1 (centres undefined) the results were pCIP destab -23, Rce1 inhib active, procasp3 activ 0, procasp7 counter 2 and FXN GAA850 act 1.
For CCC(C)(C)n1nnnc1C(c1cc2ccc(C)cc2[nH]c1=O)N(Cc1cccnc1)Cc1ccco1 (centres undefined) the results were Hep lipid drop 62*, pCIP destab -7, Rce1 inhib inactive, procasp3 activ -7, procasp7 counter 5 and FXN GAA850 act -3.
`Cc1cccc2sc(N3CCN(C(=O)C4COc5ccccc5O4)CC3)nc12` (centres undefined) gave Rce1 inhib inactive, procasp3 activ -3, procasp7 counter 2 and FXN GAA850 act 0.
c1coc(-c2ccnc3ncnn23)c1 was read as Hep lipid drop -4, pCIP destab -4, Rce1 inhib active, procasp3 activ 2, procasp7 counter -1 and FXN GAA850 act 0.
